Screens from PubChem.
OX1R antag-1 – OX1R (HCRTR1) antagonists, primary screen, fluorescence, CHO/OX1R cells, Fluo-8 calcium, orexin A; Orexin/Hypocretin receptor type 1 (Homo sapiens), O43613; Fluo-8 calcium fluorescence; inhibition, % at 5 µM; actives 0.43% (n = 330,000);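 active = inhibition above its plate's threshold, mean inhibition of all tested compounds on the plate plus 3 SD, cut at about 37% in these data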;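 note: 0% = orexin A challenge wells and 100% = SB-334867-A antagonist wells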
V1aR counter – agonists of human V1a receptor, primary screen, counter-screen for OXTR agonist project, fluorescence, CHO-V1R cells | Vasopressin V1a receptor (Homo sapiens), P37288 | Fluo-8 calcium fluorescence, agonist mode; 0% DMSO, 100% 3 nM vasopressin | activation, % at 3 µM | actives 0.25% (n = 320,000);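 active = activation above the mean activation of all tested compounds plus 3 SD, per screening run, cut at about 20% in these data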;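 note: signal is peak over basal fluorescence ratio across a 100 second FLIPR read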
OX1R antag-2 – antagonists of human orexin 1 receptor (OX1R); Orexin/Hypocretin receptor type 1 (Homo sapiens), O43613; OX1R-expressing cells, FRET antagonist read-out; inhibition, % at 6.6 µM; actives 1.8% (n = 330,000); AID 485270, 2010; in the data active = inhibition mostly above about 38%, no sharp cut-off; inactive = mostly below about 40%;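 note: 0% = agonist challenge alone and 100% = reference antagonist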
CHO parental Ca – ATP-evoked calcium signal inhibitors, parental CHO, primary screen, counter-screen for OX1R antagonist project, cell-based, fluorescence, Fluo-8 calcium dye; inhibition, % at 5.6 µM; parental CHO-K1, ATP-induced calcium, Fluo-8 fluorescence; actives 0.63% (n = 330,000); AID 463079, 2010;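 active = inhibition above that plate's mean sample inhibition plus 3 SD, cut at about 26% in these data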;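 note: 0% = ATP-challenged DMSO wells and 100% = DMSO wells without ATP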
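Material: parental CHO cells / Compound: single nominal dose of 5.6 µM per compound / Signal: Fluo-8 fluorescence / Replicates: singlicate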
OXTR potentiate – human OXTR potentiators, primary screen, fluorescence, CHO-OTR cells, Fluo-8 calcium | Oxytocin receptor (Homo sapiens), P30559 | Fluo-8 calcium fluorescence, potentiator mode; 0% = oxytocin EC15, 100% = EC100 | activation, % at 3 µM | actives 0.061% (n = 320,000) | AID 2445, 2010;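 active = activation above that plate's cutoff, the mean activation of tested compounds plus 3 SD, cut at about 6.6% in these data, passing the limit was not always enough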;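 note: 100% uses oxytocin at 75 nM as the full agonist control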
Target sequence (P30559 whole entry, looked up): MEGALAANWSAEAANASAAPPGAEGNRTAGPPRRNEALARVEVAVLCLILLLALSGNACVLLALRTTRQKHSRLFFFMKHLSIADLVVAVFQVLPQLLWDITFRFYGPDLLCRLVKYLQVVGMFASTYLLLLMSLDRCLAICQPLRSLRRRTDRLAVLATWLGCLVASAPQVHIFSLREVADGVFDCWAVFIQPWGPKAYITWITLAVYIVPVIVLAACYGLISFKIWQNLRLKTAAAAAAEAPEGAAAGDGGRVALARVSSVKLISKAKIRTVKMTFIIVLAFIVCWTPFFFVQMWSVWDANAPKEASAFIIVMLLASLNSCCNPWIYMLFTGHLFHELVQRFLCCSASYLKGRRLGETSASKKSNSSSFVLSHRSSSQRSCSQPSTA
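Dosing: Single dose, 3.0 µM nominal final compound concentration | Material: Human OTR in CHO cells | Technique: Kinetic Fluo-8 calcium fluorescence | Benchmarks: EC15 oxytocin alone as 0%, 75 nM oxytocin as 100% | Probe or stimulus: Oxytocin at about EC15, sub-maximal agonist stimulus | Incubation: Compound 6 min at room temperature before oxytocin, 100 s read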
OXTR agonist – human OXTR agonists, primary screen, fluorescence, CHO-OTR cells, Fluo-8 calcium; Fluo-8 calcium fluorescence; normalized: DMSO 0%, oxytocin 100%; activation, % at 3 µM; AID 2435, 2010; actives 0.32% (n = 320,000);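 active = activation above the mean of all tested compounds plus 3 SD, cutoff set per screening run, cut at about 20% in these data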;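 note: peak over basal fluorescence ratio from a 100 s FLIPR kinetic read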
Numbers without * were called inactive. An excerpt weighted towards active compounds, which were near 2.6% of everything screened.

SMILES | OX1R antag-1 | V1aR counter | OX1R antag-2 | CHO parental Ca | OXTR potentiate | OXTR agonist
COc1ccccc1OCC(=O)Nc1ccc(CSc2ccccc2)cc1C | -15 | 3 | 21 | 30* | -10 | 0
CCCOc1ccccc1C(=O)N1CCNC(=O)C1CC(=O)OC(C)C (centres undefined) | -22 | 0 | 3 | -11 | 0 | 2
O=C(Nc1cccc(C(F)(F)F)c1)C1CCCN1S(=O)(=O)c1cccc2cccnc12 (centres undefined) | 80* | 2 | 91* | -20 | -8 | 5
COc1cc(-c2nnc(COC(=O)c3cccn3C)o2)cc(OC)c1OC | -11 | 1 | 20 | -17 | 1 | 0
O=C(COC(=O)c1ccc([N+](=O)[O-])s1)Nc1ccc(F)cc1 | 3 | 1 | 42* | -2 | -7 | 2
O=C(COc1ccc2ccccc2c1)Nc1ccc(Cc2ccncc2)cc1 | 59* | 7 | 35 | 24 | -12 | 11
Cc1ccc(C(=O)NNC(=S)NC(=O)c2ccccc2)cc1 | 57* | 96* | 20 | 34* | -19 | 88*
COc1cccc(C(O)c2cnc(C(C)C)n2C)c1 (centres undefined) | -16 | 1 | 3 | -5 | 0 | 1
Cc1ccc(S(=O)(=O)N2CCCC2CNC(=O)c2ccc(F)c(F)c2)cc1 (centres undefined) | 16 | -2 | 70* | -25 | -16 | -2
O=C1c2ccc([N+](=O)[O-])cc2S(=O)(=O)N1Cc1ccccc1 | 9 | 0 | 3 | -8 | -5 | 0
O=C(OCCCc1cc2ccccc2c(=O)o1)c1ccccc1C(F)(F)F | -5 | 0 | 3 | -11 | -2 | -2
O=C1C=C(Nc2ccccc2C(=O)O)c2ccccc2C1=O | -6 | -1 | 51 | -5 | 0 | -1
CC1=CC(C)(C)Nc2ccc(OC(=O)c3ccco3)cc21 | 2 | -1 | 51* | -11 | 3 | 2
Cc1onc(-c2ccccc2Cl)c1C(=O)N1CCCc2ccccc21 | -16 | -2 | 35* | -19 | 3 | -2
O=C(Cc1ccc([N+](=O)[O-])cc1)c1ccc(O)cc1O | -4 | 8 | 18 | 11 | -6 | 6
O=P(CCCCCCCCCP(=O)(c1ccccc1)c1ccccc1)(c1ccccc1)c1ccccc1 | 86* | 24* | 26 | 100* | -21 | 20*
Cc1ccc(CCNC(=O)CN(c2cc(C)cc(C)c2)S(=O)(=O)c2c(C)noc2C)cc1 | -23 | -1 | 1 | -7 | -2 | -1
CCOc1ccc2noc3c2c1C(=O)c1ccccc1-3 | 32 | 75* | 50 | 28 | -14 | 59*
COc1ccc(NC(=O)CCNS(=O)(=O)c2cccc3nsnc23)c(OC)c1 | -16 | 0 | 73* | -3 | -10 | 0
Cc1ccc(-n2c3nc(=O)n(C)c(=O)c-3cc3ccccc32)cc1 | -10 | 1 | 50* | -18 | 5 | 1
COC(=O)Nc1cccn(Cc2c(Cl)cccc2Cl)c1=O | -11 | -1 | 14 | -1 | -10 | -1
Cc1onc(-c2ccccc2Cl)c1C(=O)NCC(=O)O | -10 | 0 | 8 | -7 | -6 | 0
CCOC(=O)N1CCN(C(=O)c2cc(COc3ccc4ncccc4c3)on2)CC1 | 22 | 9 | 12 | 28* | -13 | 13
CN1/C(=C\P(=O)(N(C)C)N(C)C)C(C)(C)c2ccccc21 | 77* | 10 | 25 | 45* | -6 | 6
CCOc1ccc(C(=O)Nc2cc(-c3nc4ccccc4[nH]3)ccc2Cl)cc1[N+](=O)[O-] | -2 | 0 | 68* | -6 | -15 | 0
SMILES | OX1R antag-1 | V1aR counter | OX1R antag-2 | CHO parental Ca | OXTR potentiate | OXTR agonist
Cc1c(Cc2ccccc2)c(=O)oc2cc(OCC(=O)N3CCC(C(N)=O)CC3)ccc12 | -5 | 3 | 2 | -7 | 2 | 0
COc1ccc(CCNC(=O)CSc2nnc3ccccn23)cc1 | -7 | 0 | 13 | -4 | 2 | 1
CC(C)CN(C(=O)c1ccc([N+](=O)[O-])s1)c1c(N)n(Cc2ccccc2)c(=O)[nH]c1=O | -21 | -1 | 49 | -16 | -4 | -1
COc1ccc(S(=O)(=O)N2CC(C)N(C(=O)N3CCOCC3)C2)cc1 (centres undefined) | -8 | 0 | 7 | -7 | -8 | 0
CN(CC(=O)Nc1cccc(F)c1)C(=O)CCc1nc2ccccc2c(=O)[nH]1 | -4 | 1 | 5 | -14 | 1 | 2
CSc1ccc(S(=O)(=O)NCC(=O)OCC(=O)N(C)Cc2ccccc2)cc1[N+](=O)[O-] | -22 | 6 | 51* | -9 | -17 | 4
O=C(NC1CCCC1)c1cc(COc2ccc3ncccc3c2)on1 | 31 | 10 | 24 | 52* | -22 | 11
CCc1cc2c(=O)[nH]c(Cc3ccccc3)nc2s1 | -9 | -1 | 24 | 43* | -13 | -2
N#C/C(=N\Nc1ccc(S(=O)(=O)N2CCOCC2)cc1)C(N)=S | -13 | 0 | 20 | -7 | 4 | 1
COc1ccc(OC)c(CCNC(=O)c2cccc(NC(=O)C3=C(C)OCCS3)c2)c1 | -10 | 4 | 41* | -23 | -7 | 2
CC(=O)N1CCCc2cc(S(=O)(=O)N3CCCC(C(=O)N4CCN(c5cc(C)ccc5C)CC4)C3)ccc21 (centres undefined) | 51* | 8 | 40* | 44* | -22 | 6
O=C(CNC(=O)c1ccco1)OCC(=O)c1ccc([N+](=O)[O-])cc1 | -10 | 0 | 41* | -7 | -13 | 4
Cc1ccc(C)c(S(=O)(=O)N2CCCCC2CCNC(=O)C(=O)NCc2ccncc2)c1 (centres undefined) | -20 | 0 | 20 | -25 | 6 | -1
Cc1ccc(NC(=O)C(c2ccccc2)N2CCN(C(=O)c3ccco3)CC2)cc1Cl (centres undefined) | -2 | 0 | 15 | -26 | -5 | 0
CC(C)Cn1c(-c2ccco2)nc2c(c(=O)c3ccccc3n2C)c1=O | -9 | -2 | 23 | -21 | -3 | -2
CC(OC(=O)c1ccc2ccccc2c1)C(=O)N(C)Cc1ccccc1 (centres undefined) | 17 | 3 | 38* | -24 | -5 | 0
c1ccc2[nH]c3cc4ncnc4cc3nc2c1 | 11 | 3 | 70* | 4 | -9 | 3
O=C(O)c1ccc(C(=O)c2ccc3c(c2)C(=O)N(CC2CCCO2)C3=O)cc1 (centres undefined) | -2 | 0 | 56* | 1 | -13 | 0
